Type in all cases: functional
Test [1] concerns RPMI-8226. Kind of test: Cytotoxicity against human RPMI8226 cells assessed as cell growth at 10 uM after 48 hrs by SRB assay relative to control. To be noted: RPMI-8226, 48 h, read-out: Activity. The method, boiled down:
(§1)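 This was the NCI primary screen, with compound added once at 10⁻⁵ M and cultures incubated for 48 h. The endpoint was sulforhodamine B protein staining. Results are expressed as percent growth of treated cells relative to untreated control cells.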
A general note: Sulforhodamine B stains cellular protein and so reports cell mass.

The test system of test [2] is SR. Kind of test: Cytotoxicity against human SR cells assessed as cell growth at 10 uM after 48 hrs by SRB assay relative to control. To be noted: read-out: Activity. The method, boiled down: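 Single-dose NCI screen: compound at 10⁻⁵ M added to tumor cell cultures and incubated for 48 h. The SRB protein-binding dye end point was read spectrophotometrically. Results are percent growth of treated cells relative to untreated controls.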

The subject of test [3] is K562. Kind of test: Cytotoxicity against human K562 cells assessed as cell growth at 10 uM after 48 hrs by SRB assay relative to control. To be noted: K562, 48 h, read-out: Activity. The method, boiled down:
as §1

The subject of test [4] is LOX IMVI. The test is described as follows: Cytotoxicity against human LOXIMVI cells assessed as cell growth at 10 uM after 48 hrs by SRB assay relative to control. To be noted: read-out: Activity. The method, boiled down:
as §1

Molecules are shown by their SMILES.

Take `COc1ccc(C2CC(c3ccccc3)=NN2C(=O)/C=C2\SC(=O)NC2=O)cc1` (centres undefined): the growth at 10 µM in test [1] came out at 58.9%; in test [2], 39.1%; in test [3], 58.2%; in test [4], 55.7%.

The values are drawn from ChEMBL document CHEMBL2412956, “Synthesis and biological activity evaluation of 5-pyrazoline substituted 4-thiazolidinones” (Eur J Med Chem, 2013).
